High-throughput results deposited in PubChem BioAssay by Broad Institute.
S100A4 MyoIIA: inhibitors of human S100A4 binding to myosin IIA peptide | 360,000 tested, 0.14% active | S100A4/TAMRA-MyoIIA peptide fluorescence polarization | P26447 | inhibition, % at 10.7 µM | AID 652163;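 active means mean inhibition of at least 70% across replicates, with every replicate also reaching that level; inconclusive means mean inhibition reaches 70% but some replicates fall short; inactive means mean inhibition below 70%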
Target sequence (P26447 whole entry, looked up): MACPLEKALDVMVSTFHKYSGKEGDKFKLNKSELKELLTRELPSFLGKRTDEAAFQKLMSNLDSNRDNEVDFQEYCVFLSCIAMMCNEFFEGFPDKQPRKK
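System – human S100A4 monomer protein, biochemical binding assay · Buffer or medium – Calcium-containing HEPES buffer, pH 7.2 · Timing – 5 min between mix addition and reading · Also added – TAMRA-labelled myosin IIA heavy-chain peptide probe, 5 nM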
E-selectin induc: E-selectin induction on HUVECs; P16581; HUVEC E-selectin immunofluorescence imaging; normalized: neutral wells 0, TNF-alpha wells 100; activation, % at 7.58 µM; 260,000 tested, 0.37% active; AID 686992;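 active means mean E-selectin-positive cell signal at least 10% of the positive control, reached in at least 60% of replicates, without over 20% cell loss; inconclusive means no rule given, readout overlaps actives, possibly toxicity-flagged; inactive means the rest, including those meeting only one limit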
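System: HUVEC / Compound: single concentration / Signal: immunofluorescence imaging / Read-out: percent E-selectin-positive cells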
XiGFP reactiv: reactivates the inactive X chromosome in mouse fibroblasts. XiGFP mouse fibroblasts, % GFP-positive cells imaging, 3 d; cells co-treated with 5-aza-dC sensitizer; scaled so ellipticine positive control = 100%. activation, % at 7.58 µM. 360,000 tested, 0.055% active. AID 743238;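 active means mean normalized replicate activation at least 10% and every replicate at or above 10%; inconclusive means only one of the two criteria met; inactive means mean below 10% and not all replicates reach 10%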
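System: 68-5-11 XiGFP fibroblast line | Buffer or medium: DMEM containing 5-aza-dC | Compound: Single point | Times: Compounds 3 days, fix/stain 15 min at room temperature | Benchmarks: Positive control ellipticine, 6 µM final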
DENV2 CPE: inhibitors of DENV2 cytopathic effect; AID 651640; DENV2-infected cells, cytopathic effect rescue, plate reader; 350,000 tested, 1.7% active; CPE inhibition, % at 9.99 µM; in the data active means CPE inhibition above about 20%, passing the limit was not always enough; inconclusive means no clear call, values can overlap the other calls; tested in BHK-21 cells
A number is an active result; – = inactive; ? = inconclusive; · = not tested or not shown; ! = not confirmed by another sample. Compounds with a hit are over-represented: about 2% of the library has one in this group of screens.

SMILES | S100A4 MyoIIA | E-selectin induc | XiGFP reactiv | DENV2 CPE
CCC(=O)Nc1ccc(C(=O)OCc2ccccc2)cc1 | – | – | – | ·
Cc1ccc2[nH]c(-c3ccccc3)cc(=O)c2c1 | – | – | – | 111
C[C@H]1CN([C@@H](C)CO)C(=O)c2cccc(NS(=O)(=O)c3ccc(Cl)cc3)c2O[C@@H]1CN(C)Cc1ccc(C(=O)Nc2ccccc2N)cc1 | – | – | – | 21
COc1ccccc1C(=O)NN(C)C1=NS(=O)(=O)c2ccccc21 | – | – | – | –
COc1ccc([C@H]2C[C@@H](O)[C@H](n3cc(COC(=O)c4ccccc4)nn3)CN2Cc2cccs2)cc1 | – | – | – | 56
O=C(c1ccc(F)cc1)N1CC(=O)N2[C@@H](CO)[C@H](c3ccc(C#CC4CC4)cc3)[C@@H]2C1 | – | – | – | 41
O=C(c1ccncc1)N1C[C@@H]2[C@H](c3ccccc31)[C@@H](CO)N2C(=O)CN1CCOCC1 | 96.6 | – | – | –
CN(C)C(=O)c1cccc(-c2ccc3c(c2)[C@@H]2[C@@H](CCN2C(=O)Cc2ccccc2)[C@H](CO)N3)c1 | – | – | – | –
O=C(COC(=O)c1cc(Cl)nc2ccccc12)c1ccc(Cl)cc1 | – | – | – | 63
Cc1ccccc1S(=O)(=O)N1CC[C@@H]2[C@@H](CO)N(C)c3ccc(-c4cccc(F)c4)cc3[C@@H]21 | · | – | – | 44
Cn1cc(CN(CCCN2CCOCC2)C(=S)Nc2cccc(Cl)c2)c2ccccc21 | – | · | – | 40
CN(Cc1nccs1)C(=O)c1ccc(OC2CCN(Cc3ccccn3)CC2)cc1 | – | – | – | 42
COc1ccccc1NC(=O)N1CC(=O)N2[C@H](C1)[C@@H](c1ccc(-c3ccc(F)cc3)cc1)[C@@H]2CO | – | – | – | –
Cc1noc(C)c1S(=O)(=O)Nc1ccc2c(c1)C(=O)N([C@H](C)CO)C[C@H](C)[C@@H](CN(C)C(=O)Nc1ccccc1)O2 | – | – | – | ?
O=C(COC(=O)COc1ccccc1)Nc1ncc([N+](=O)[O-])s1 | – | – | – | –
CCCCC1C(=O)N(c2ccccc2)N(c2ccc(O)cc2)C1=O (stereo not drawn) | – | 152 | – | –
CC(C)NC(=O)Nc1ccc2c(c1)C(=O)N([C@@H](C)CO)C[C@@H](C)[C@@H](CN(C)Cc1ccc(C(=O)O)cc1)O2 | – | – | – | 24.6
O=C(/C=N/O)NCCCN1CCOCC1 | · | · | – | ·
CCCC#Cc1ccc([C@H]2[C@H](C#N)N(C(=O)C3CC3)[C@H]2CO)cc1 | – | – | – | –
CCN(CC(=O)Nc1ccccc1C(F)(F)F)C(=O)Cc1cccs1 | – | · | – | –
COc1ccc(S(=O)(=O)N(C)C[C@H]2Oc3c(NC(=O)c4ccncc4)cccc3C(=O)N([C@H](C)CO)C[C@@H]2C)cc1 | – | – | – | 25!
O=C(C[C@@H]1CC[C@H]2[C@@H](COC[C@H](O)CN2Cc2cccc(Cl)c2)O1)NCc1cccc(F)c1 | – | – | – | –
CN(C)CCCNC(=O)[C@H]1[C@H](CO)[C@H]2Cn3c(ccc(-c4ccccc4)c3=O)[C@@H]1N2C | – | – | – | 46.7
C/C=C/c1ccc([C@H]2[C@H]3CN(C(=O)c4cccc(F)c4)CC(=O)N3[C@H]2CO)cc1 | – | – | – | –
Cc1cccc(C)c1NC(=O)C1C(c2ccc3c(c2)OCO3)=Nc2ccccc2N1C(=O)c1cccc(C(F)(F)F)c1 (stereo not drawn) | – | – | – | –
SMILES | S100A4 MyoIIA | E-selectin induc | XiGFP reactiv | DENV2 CPE
CO[C@H]1CN(C)C(=O)c2cc(NS(=O)(=O)c3ccc(-c4ccccc4)cc3)ccc2OC[C@H](C)NC[C@H]1C | – | – | – | –
Cc1ccc(S(=O)(=O)Nc2ccc3c(c2)CC(=O)N([C@@H](C)CO)C[C@@H](C)[C@H](CN(C)Cc2ccc(Oc4ccccc4)cc2)O3)cc1 | – | – | – | –
C[C@H]1CN([C@@H](C)CO)C(=O)c2cc(-c3ccccc3F)cnc2O[C@@H]1CN(C)Cc1ccc(F)cc1 | – | – | – | –
Cc1ccccc1S(=O)(=O)N1CC[C@@H]2[C@H](CO)Nc3ccc(-c4ccccc4F)cc3[C@@H]21 | – | – | – | 43
COC(=O)[C@]1(CO)N=C(c2ccc(OCCCO)cc2)O[C@@H]1c1ccccc1CN=[N+]=[N-] | – | · | · | 51
C[C@H]1CN([C@@H](C)CO)C(=O)Cc2cc(NS(=O)(=O)c3cn(C)cn3)ccc2O[C@@H]1CN(C)Cc1ccc(-c2ccccc2)cc1 | – | – | – | –
Cn1cnc(CCNC(=O)C[C@H]2CC[C@H]3[C@@H](COC[C@@H](O)CN3C(=O)C3CC3)O2)c1 | 85 | – | – | –
CC(C)NC(=O)N(C)C[C@@H]1Oc2c(NC(=O)CCCCCC(=O)Nc3ccccc3N)cccc2C(=O)N([C@@H](C)CO)C[C@H]1C | – | – | – | 24.9
O=C(O)CC1S/C(=N/N=C/C=C/c2ccccc2[N+](=O)[O-])NC1=O (stereo not drawn) | · | · | – | ·
CCCNC(=O)Nc1ccc2c(c1)OC[C@H](C)N(C(=O)CC)C[C@H](C)[C@@H](OC)CN(C)C2=O | – | – | – | 31.4
Cc1cc(C)n2nc(CC(=O)NNC(=O)COc3cccc(C)c3C)nc2n1 | – | · | – | –
COc1ccc(NC(=O)N2C[C@@H](O)COC[C@@H]3O[C@H](CC(=O)NC4Cc5ccccc5C4)CC[C@H]32)cc1 | – | – | – | 100
C[C@@H]1CN([C@H](C)CO)C(=O)Cc2cc(NC(=O)CCN3CCOCC3)ccc2O[C@@H]1CN(C)CC1CC1 | – | – | – | –
CCCC#Cc1ccc2c(c1)[C@@H]1[C@@H](CCN1C(=O)CC1CC1)[C@@H](CO)N2C | – | – | – | 74
CN1c2ccc(-c3ccc(F)cc3)cc2[C@@H]2[C@@H](CCN2C(=O)CC2CC2)[C@@H]1CO | · | – | – | –
CN(c1ccccc1)c1nc(N)c(C#N)c(CC#N)c1C#N | · | – | – | ·
Cc1noc(C)c1S(=O)(=O)Nc1ccc2c(c1)C(=O)N([C@H](C)CO)C[C@H](C)[C@H](CN(C)C(=O)Nc1ccccc1)OCCCC[C@@H](C)O2 | – | – | – | 89
O=C(Nc1ccc2nc3n(c(=O)c2c1)CCCC3)c1ccccc1F | – | – | – | 38.6
COc1ccc(Nc2n[nH]c(N)c2C(N)=O)cc1 | – | 28.1 | · | –
CC1(C)OC(=O)C2=C(C[C@@H](C3CCCCC3)O[C@H]2c2ccc(F)cc2)O1 | – | – | – | 55
Nc1sc(Cc2ccccc2)cc1C(=O)c1c(-c2ccccc2)[nH]c2ccccc12 | – | – | – | 83.6
C[C@H]1CN([C@@H](C)CO)C(=O)Cc2cc(NC(=O)CCC(F)(F)F)ccc2O[C@H]1CN(C)Cc1ccc(-c2ccccc2)cc1 | – | – | – | 57
CCc1nc(N2[C@H](C#N)[C@H](c3ccccc3-c3ccccc3F)[C@H]2CO)sc1C | – | – | – | –
CO[C@@H]1CN(C)C(=O)c2cc(NC(=O)Nc3ccccc3F)ccc2OC[C@@H](C)N(C(C)=O)C[C@H]1C | – | – | – | –
COCC(=O)N(C)C[C@@H]1Oc2ncc(C#Cc3ccc(OC)cc3)cc2C(=O)N([C@@H](C)CO)C[C@H]1C | – | – | – | 68
C=CCOC(=O)C1=C[C@@H](C2CCCCC2)C[C@@H](OCc2ccc(CO)cc2)O1 | – | – | – | 48
